Wee1 stabilizer: blocks degradation of human Wee1 kinase; HeLa Luc-Wee1K328M stability, luciferase luminescence; 100% = proteasome inhibitor MG132 effect; reporter increase, % at 5 µM; 220,000 compounds, 1.2% hits; AID 1321;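 active = activation above the mean of all tested compounds plus 3 SD, set per screening run, cut at about 8.8% in these data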;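 also: cells exposed to compound for 20 h before luminescence read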
Target sequence (P30291 whole entry K328M): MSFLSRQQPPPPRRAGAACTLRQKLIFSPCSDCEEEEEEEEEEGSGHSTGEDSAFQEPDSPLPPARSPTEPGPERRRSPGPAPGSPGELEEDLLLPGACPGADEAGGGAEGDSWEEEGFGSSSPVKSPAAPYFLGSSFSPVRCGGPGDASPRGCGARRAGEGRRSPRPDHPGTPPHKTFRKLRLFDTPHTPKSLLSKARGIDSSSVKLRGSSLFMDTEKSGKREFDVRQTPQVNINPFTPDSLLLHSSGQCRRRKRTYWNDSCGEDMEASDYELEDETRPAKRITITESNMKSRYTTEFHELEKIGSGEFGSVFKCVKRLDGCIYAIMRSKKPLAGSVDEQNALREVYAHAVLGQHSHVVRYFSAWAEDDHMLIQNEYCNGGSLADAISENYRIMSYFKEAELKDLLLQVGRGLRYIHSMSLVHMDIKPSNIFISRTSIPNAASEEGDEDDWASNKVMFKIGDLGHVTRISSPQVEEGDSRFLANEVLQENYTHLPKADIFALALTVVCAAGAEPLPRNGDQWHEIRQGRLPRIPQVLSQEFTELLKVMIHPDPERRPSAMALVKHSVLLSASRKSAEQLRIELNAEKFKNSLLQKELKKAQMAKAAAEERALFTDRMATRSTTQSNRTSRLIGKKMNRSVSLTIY
PKD1 inh: blocks activity of human protein kinase D1; PKD1 kinase fluorescence polarization assay; 200,000 compounds, 0.056% hits; inhibition, % (no concentration beside the values); Q15139
Lmaj promast: inhibitors of Leishmania major promastigote growth; Leishmania major promastigotes, resazurin fluorescence viability; inhibition, % at 10 µM; 200,000 compounds, 9% hits; AID 1063;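 also: promastigotes grown with compound for 44 hours at 28 °C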
Rad51 HR inh: blocks human Rad51 in homologous recombination; hRad51 DNA strand exchange, fluorescence dequenching; inhibition, % at 10 µM; 200,000 compounds, 0.085% hits; AID 1385;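 active = inhibition above 40% at the single screening dose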
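Test system: preformed human Rad51 ssDNA filaments. Compound dosing: single dose, 10 µM final compound. Incubation: filaments 15 min 37 °C, then compound 30 min. Technique: FRET fluorescence dequenching, excitation 485 nm, emission 520 nm. Read-out basis: percent inhibition from fluorescence, normalised to plate control and blank means. Benchmarks: plate controls and plate blanks.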
CHOP inh: inhibitors of CHOP induction in ER stress response; 220,000 compounds, 3.8% hits; inhibition, % at 10 µM; CHO-K1 CHOP-promoter luciferase, tunicamycin-induced, 15-18 h; AID 2732;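 active = compounds that reduced the stress-induced luciferase reporter signal by more than about 70% of percent inhibition, limit read from the data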
Arbovirus inh: antivirals against arbovirus infection; arbovirus infection cell-based antiviral screen; inhibition, % at 10 µM; 200,000 compounds, 0.37% hits; AID 1251; in the data active = inhibition above about 30%
Large screens that a line does not name were inactive. Sampled rows, rich in hits. Any-hit rate of the full collection: about 12%. Rule as the data show it, unless noted: active = inhibition above about 50%; inactive = the rest.

Cc1ccccc1CSCC(=O)c1c(N)n(CC(C)C)c(=O)n(C)c1=O	CHOP inh 81
Cc1ccc(N2CCN(/N=C/c3c(C)nn(-c4ccccc4)c3Cl)CC2)cc1	Lmaj promast 89
COc1ccc(CCNC(=O)CSCc2ccc(Cl)cc2)cc1OC	none
COc1cc(C)c(-c2[nH]ncc2-c2csc(C)n2)c(O)c1	none (no result: Rad51 HR inh)
CCOc1ccc(OCCSc2nc3ccccc3[nH]2)cc1	none
O=C(NNC(=O)c1ccncc1)NC1CCCCC1	none
CCc1ccc(/C=C/C(=O)c2cc(Br)ccc(=O)c2O)cc1	none
Cc1ccc(C(=O)NC2CC3CCC(C2)N3Cc2ccco2)cc1 (stereo unspecified)	Lmaj promast 57
O=C1/C(=C/c2cccc([N+](=O)[O-])c2)CCc2ccccc21	Lmaj promast 95 (no result: Rad51 HR inh)
COc1cc(NCCC(=O)c2cccs2)c(OC)cc1Cl	none
Cc1ccc(C(C(=O)NC2CCCC2)N(Cc2ccc(F)cc2)C(=O)c2csnn2)o1 (stereo unspecified)	CHOP inh 71
CC(C)c1ccc(-c2nc3ccccc3s2)cc1	CHOP inh 93 (no result: PKD1 inh, Lmaj promast, Arbovirus inh)
COC(=O)c1cc(C(=O)OC)cc(-n2c(C)cc(C(=O)CC#N)c2C)c1	Lmaj promast 95
CCCCOC(=O)c1ccc(NC(=O)CSC2=Nc3ccccc3C3CC=NN23)cc1 (stereo unspecified)	Lmaj promast 99
Cc1ccc(NC(=O)CN(C)Cc2nc3c(Br)cc(Br)cc3c(=O)[nH]2)cc1	none
COc1cccc(N(C(=O)Cn2nnc(-c3cccs3)n2)C(C(=O)NC(C)C)c2ccc(C)o2)c1 (stereo unspecified)	CHOP inh 93
O=C(NCc1ccc2c(c1)OCO2)C1CCCN1C(=O)Nc1ccc(F)cc1 (stereo unspecified)	Lmaj promast 91.7
COc1ccc(C(c2nnnn2CCc2ccccc2)N2CCN(C3CCCC3)CC2)cc1OC (stereo unspecified)	Lmaj promast 100
CN1C(c2ccc(F)cc2)=CS/C1=C(\C#N)c1nnc2n1-c1ccccc1SC2	Lmaj promast 79.4
C=CCOc1ccccc1CNCc1ccc(F)cc1	Lmaj promast 57
Cc1ccc(Cl)cc1N1CCN(C(=O)c2cn(C)c(=O)c3c2c2ccccc2n3C)CC1	Lmaj promast 55, CHOP inh 79
Nc1nnc(-c2cc3c(ccc4ccccc43)oc2=O)s1	Lmaj promast 80.5
Cc1onc(-c2c(Cl)cccc2Cl)c1C(=O)N=C(N)N1CC(C)OC(C)C1 (stereo unspecified)	none (no result: PKD1 inh, Lmaj promast, Arbovirus inh)
CC(=O)Nc1ccc(Nc2ncnc3c2cnn3-c2ccc(C)cc2C)cc1	Lmaj promast 68
COCCN(CC(=O)NC1CCCCC1)C(=O)CCCC(=O)Nc1ccccn1	none
O=C(Cn1nnc(-c2ccccc2NC(=O)c2ccco2)n1)Nc1ccccc1	CHOP inh 85
O=C1C(Cl)=C(N2CCN(Cc3ccccc3)CC2)C(=O)N1c1ccccc1	none
O=C(COC(=O)CCSc1ccc(Cl)cc1)NCc1ccccc1	Lmaj promast 60.1
O=S(=O)(c1ccc(Br)cc1)N1CCCN(Cc2ccccc2F)CC1	Lmaj promast 50 (no result: Rad51 HR inh)
CCc1nc(CN2CCN(c3cc(C(F)(F)F)ccn3)CC2)c(C)[nH]1	none (no result: PKD1 inh, Lmaj promast, Arbovirus inh)
CCOCC(=O)Nc1cc(Cl)c(OC)cc1OC	none
CCOc1ccc(CCNC(=O)CCn2cccc2)cc1OCC	none
CCOCCn1c(CN(Cc2ccccc2)Cc2ccccc2)nc2c1c(=O)n(C)c(=O)n2C	CHOP inh 80
CC1=NN(c2ccc(C)c(C)c2)C(=O)/C1=C/c1ccc2c(c1)n(C)c(=O)n2C	Lmaj promast 97
CN(C)CCCN1C(=O)c2cccc3c([N+](=O)[O-])ccc(c23)C1=O	Lmaj promast 100 (no result: Rad51 HR inh)
O=C(NCC(c1cccnc1)N1CCN(c2ccc(F)cc2)CC1)c1ccc2c(c1)OCO2 (stereo unspecified)	Lmaj promast 95.0
CCOC(=O)c1ccc(NC(=O)CN(C)S(=O)(=O)c2ccc(OC)cc2)cc1	none
CCCCC[n+]1ccn(C2=C([O-])c3ccccc3C(=O)/C2=N\S(=O)(=O)c2ccccc2)c1	Lmaj promast 91
CC(=C/c1ccc(C(C)C)cc1)/C=N/NC(=O)CSc1ccccn1	CHOP inh 92
CCOC(=O)C1=C(C)N(C)C(=O)NC1c1cccc([N+](=O)[O-])c1 (stereo unspecified)	none (no result: Wee1 stabilizer, PKD1 inh, Lmaj promast, CHOP inh, Arbovirus inh)
CCCCNc1nc2ccccc2n1CC(=O)N1CCc2ccccc2C1	Lmaj promast 70
Cc1nc(NS(=O)(=O)c2ccccc2C)c2c3c(sc2n1)CCC3	Arbovirus inh 38
O=C(NC(=O)c1cnccc1C(F)(F)F)Nc1ccccc1	none (no result: PKD1 inh, Lmaj promast, Arbovirus inh)
FC(F)(F)c1nnc2c(Sc3ccccc3)nc3ccccc3n12	none
Cc1cc(C)n(-c2nc3ccccc3nc2N2CCN(S(=O)(=O)c3ccc4ccccc4c3)CC2)n1	Lmaj promast 54
O=C1/C(=C/c2ccc(N3CCOCC3)o2)SC(=Nc2ccccc2)N1CCc1c[nH]c2ccccc12	Lmaj promast 100
Cc1c(-c2ccccc2)[n+](=O)c2c(n1[O-])CCCC2	none (no result: PKD1 inh, Lmaj promast, Arbovirus inh)
COc1ccc(N2C(=O)c3ccccc3C2=O)cc1	none
O=C(NC1CCCCC1)N(Cc1ccccc1)Cc1ccco1	Lmaj promast 55
O=C(O)c1ccccc1C(=O)Nc1ccc(Br)c(C(F)(F)F)c1	none (no result: PKD1 inh, Lmaj promast, Arbovirus inh)
Cc1cccc(C)c1OCC(=O)Nc1ccc(N2CCOCC2)cc1	none
CS(=O)(=O)c1nc(-c2ccccc2)c(-c2ccccc2)[nH]1	none
Cc1ccc2c(c1)C(N1CCN(C)CC1)=Nc1cccnc1N2	none (no result: Wee1 stabilizer, PKD1 inh, Lmaj promast, Rad51 HR inh, Arbovirus inh)
Cc1nn(Cc2ccc(Cl)cc2)c(C)c1NC(=O)CCCn1nc([N+](=O)[O-])c(Cl)c1C	none
Cc1ccsc1/C=N/n1c(-c2ccncc2)n[nH]c1=S	none (no result: Rad51 HR inh)
CN1CCN(CC(=O)Nc2c(C#N)cnn2-c2ccccc2)CC1	none (no result: PKD1 inh, Lmaj promast, Arbovirus inh)
O=C(Oc1ccc(N(Cc2cccs2)C2=NS(=O)(=O)c3ccccc32)cc1)c1ccccc1F	none
CC1(C)CC(=O)c2cc(C(=O)N3CCCC(C)(C)C3)c(=O)n(-c3ccccc3)c2C1	Lmaj promast 83
Cc1cccc2cc(CN(Cc3nnnn3Cc3ccco3)C3CCCC3)c3nnnn3c12	Lmaj promast 59.5
O=C(CN1CCN(Cc2ccccc2)CC1)Nc1ccc(Cl)cn1	Lmaj promast 53
Cc1nc(NC(=O)c2ccc(F)cc2)sc1C(=O)Nc1ccc2c(c1)CCC2	CHOP inh 82
Cn1c(=O)c2c(ncn2CC(O)CNc2ccc(F)cc2)n(C)c1=O (stereo unspecified)	none (no result: PKD1 inh, Lmaj promast, Arbovirus inh)
COc1ccc(/C=N/Nc2cc(N(C)C)nc(N(C)C)n2)cc1	Lmaj promast 97.9
CCn1nc(C)c(CN2CCCC(CO)(Cc3cccc(Cl)c3)C2)c1C (stereo unspecified)	Lmaj promast 53
CCOC(=O)C1(CCc2ccccc2)CCN(Cc2nccn2CC)CC1	none
CCc1cccc(CC)c1NC(=S)Nc1ccccc1	none (no result: Rad51 HR inh)
C=CCCC(=O)Nc1nc(C)c(-c2csc(Nc3cc(OC)ccc3OC)n2)s1	CHOP inh 75

Assay outcomes: PubChem, several laboratories
